In ChEMBL document CHEMBL4431328, “Development of a Single-Chain Peptide Agonist of the Relaxin-3 Receptor Using Hydrocarbon Stapling” (J Med Chem, 2016):
Activity calls are given as the source filed them. The rule behind the calls is not given here. Where a SMILES comes first, the peptide text is derived from it. Bridges are numbered along the chain shown (N, C = ends). [ ]: non-standard residue; d: D form. S5 = C=CCCC[C@](C)(N)C(=O)O; hCys = N[C@@H](CCS)C(=O)O

How the values were obtained:
[1] = target: T1, Relaxin receptor 1 (Homo sapiens) (UniProt Q9HBX9); assay: Agonist activity at RXFP1 receptor (unknown origin) expressed in HEK-293T cells cotransfected with beta-galactosidase assessed as cAMP activation at 10 uM by beta-galactosidase reporter gene assay; assay type: functional, cell-based
T1 sequence (whole entry): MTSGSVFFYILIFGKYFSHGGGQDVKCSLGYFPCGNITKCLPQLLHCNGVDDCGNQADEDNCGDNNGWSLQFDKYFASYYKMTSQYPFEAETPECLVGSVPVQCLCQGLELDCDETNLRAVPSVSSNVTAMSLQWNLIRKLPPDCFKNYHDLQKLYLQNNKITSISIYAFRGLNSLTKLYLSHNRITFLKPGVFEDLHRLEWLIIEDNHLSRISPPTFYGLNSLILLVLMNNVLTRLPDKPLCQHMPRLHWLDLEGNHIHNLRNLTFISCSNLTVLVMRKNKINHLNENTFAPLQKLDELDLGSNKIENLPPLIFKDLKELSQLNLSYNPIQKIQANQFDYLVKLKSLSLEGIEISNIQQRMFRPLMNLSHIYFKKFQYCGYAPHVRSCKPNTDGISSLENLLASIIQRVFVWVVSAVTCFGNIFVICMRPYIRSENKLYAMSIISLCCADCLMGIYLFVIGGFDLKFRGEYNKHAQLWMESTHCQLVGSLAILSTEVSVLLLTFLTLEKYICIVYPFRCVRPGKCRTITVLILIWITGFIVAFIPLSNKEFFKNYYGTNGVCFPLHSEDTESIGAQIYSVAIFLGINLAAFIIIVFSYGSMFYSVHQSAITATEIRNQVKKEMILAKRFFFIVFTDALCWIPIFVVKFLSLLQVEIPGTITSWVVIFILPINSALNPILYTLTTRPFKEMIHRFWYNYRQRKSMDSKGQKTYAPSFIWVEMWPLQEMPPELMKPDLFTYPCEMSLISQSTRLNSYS
Outline: (§1)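 Tested for RXFP1 activation at concentrations up to 10 µM, alongside the […] as a reference.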

Relaxin-3 receptor 1 [2] = target: T2, Relaxin-3 receptor 1 (Homo sapiens, UniProt Q9NSD7); assay: Agonist activity at human RXFP3 receptor expressed in CHOK1 cells cotransfected with beta-galactosidase assessed as inhibition of forskolin-stimulated cAMP by beta-galactosidase reporter gene assay; assay type: functional, cell-based
T2 sequence (Q9NSD7 whole entry): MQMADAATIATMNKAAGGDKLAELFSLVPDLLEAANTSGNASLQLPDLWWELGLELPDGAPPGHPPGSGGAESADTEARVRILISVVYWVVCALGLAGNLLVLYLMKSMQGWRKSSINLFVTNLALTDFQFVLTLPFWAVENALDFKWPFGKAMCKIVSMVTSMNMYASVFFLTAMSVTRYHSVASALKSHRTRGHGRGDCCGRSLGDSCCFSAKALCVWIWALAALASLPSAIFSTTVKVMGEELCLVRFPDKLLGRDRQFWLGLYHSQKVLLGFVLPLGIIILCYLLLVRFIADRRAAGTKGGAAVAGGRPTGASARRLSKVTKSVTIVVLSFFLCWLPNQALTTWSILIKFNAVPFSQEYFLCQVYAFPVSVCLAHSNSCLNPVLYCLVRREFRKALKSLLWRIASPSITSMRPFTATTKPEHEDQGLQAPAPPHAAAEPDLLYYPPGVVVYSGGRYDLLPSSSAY

Relaxin-3 receptor 2 [3] = target: T3, Relaxin-3 receptor 2 (Homo sapiens, UniProt Q8TDU9); assay: Agonist activity at human RXFP4 receptor expressed in CHOK1 cells cotransfected with beta-galactosidase assessed as inhibition of forskolin-stimulated cAMP by beta-galactosidase reporter gene assay; assay type: functional, cell-based
T3 sequence (Q8TDU9 whole entry): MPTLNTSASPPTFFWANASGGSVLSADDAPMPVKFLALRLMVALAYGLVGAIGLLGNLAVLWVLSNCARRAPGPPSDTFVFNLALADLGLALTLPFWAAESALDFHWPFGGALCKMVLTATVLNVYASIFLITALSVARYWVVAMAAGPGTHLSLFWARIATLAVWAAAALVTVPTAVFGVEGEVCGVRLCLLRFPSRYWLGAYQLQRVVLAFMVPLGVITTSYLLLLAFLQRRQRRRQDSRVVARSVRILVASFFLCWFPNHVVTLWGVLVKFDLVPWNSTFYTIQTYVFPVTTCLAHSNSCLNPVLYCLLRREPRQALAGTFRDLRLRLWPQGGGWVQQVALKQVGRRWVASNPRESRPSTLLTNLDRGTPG

[4] = target: T1, Relaxin receptor 1 (Homo sapiens); assay: (§2) Agonist activity at RXFP1 receptor (unknown origin) expressed in HEK-293T cells cotransfected with beta-galactosidase assessed as cAMP activation by beta-galactosidase reporter gene assay; assay type: functional, cell-based; outline: as §1
Relaxin-3 receptor 2 [5] = target: T3, Relaxin-3 receptor 2; assay: Displacement of Eu-INSL5 from human RXFP4 receptor expressed in CHOK1 cells by time-resolved fluorescent whole cell binding assay; assay type: cell-based
Relaxin-3 receptor 1 [6] = target: T2, Relaxin-3 receptor 1; assay: Displacement of Eu-H3/15 from human RXFP3 receptor expressed in CHOK1 cells by time-resolved fluorescent whole cell binding assay; assay type: cell-based
Relaxin receptor 1 = target: T4, Relaxin receptor 1 (Homo sapiens, UniProt Q9HBX9); assay: as §2; assay type: functional, cell-based; outline: as §1
T4 sequence (Q9HBX9 whole entry): T1 sequence (whole entry)

SMILES	Activity [1]	EC50 (Relaxin-3 receptor 1 [2]) [nM]	EC50 (Relaxin-3 receptor 2 [3]) [nM]	pEC50 [4]	Ki (Relaxin-3 receptor 2 [5]) [nM]	Ki (Relaxin-3 receptor 1 [6]) [nM]	pKi (Relaxin-3 receptor 2 [5])	EC50 (Relaxin receptor 1) [nM]
CC[C@H](C)[C@H](NC(=O)[C@H](Cc1ccccc1)NC(=O)[C@H](CCC(=O)O)NC(=O)[C@H](CCCNC(=N)N)NC(=O)CNC(=O)[C@H](CO)NC(=O)[C@H](CC(C)C)NC(=O)[C@@H](N)CCCNC(=N)N)C(=O)N[C@@H](CCCNC(=N)N)C(=O)N[C@@]1(C)CCC/C=C\CCC[C@@](C)(C(=O)N[C@@H](CO)C(=O)NCC(=O)NCC(=O)N[C@@H](CO)C(=O)N[C@@H](CCCNC(=N)N)C(=O)N[C@@H](Cc2c[nH]c3ccccc23)C(=O)O)NC(=O)[C@H](Cc2ccccc2)NC(=O)[C@H]([C@@H](C)CC)NC(=O)[C@H](C(C)C)NC1=O (H-RLSGREFIR[S5]VIF[S5]SGGSRW-OH; staple (Z) 10-14)	inactive	> 10000	2750	inactive	> 10000	575		
CC[C@H](C)[C@@H]1NC(=O)[C@H](Cc2ccccc2)NC(=O)[C@@H](NC(=O)[C@H](CCCNC(=N)N)NC(=O)CNC(=O)[C@H](CO)NC(C)=O)CCC(=O)NCCCC[C@@H](C(=O)N[C@H](C(=O)N[C@H](C(=O)N[C@@H](Cc2ccccc2)C(=O)N[C@H](C(=O)N[C@@H](CO)C(=O)NCC(=O)NCC(=O)N[C@@H](CO)C(=O)N[C@@H](CCCNC(=N)N)C(=O)N[C@@H](Cc2c[nH]c3ccccc23)C(=O)O)[C@@H](C)O)[C@@H](C)CC)C(C)C)NC(=O)[C@H](CCCNC(=N)N)NC1=O (Ac-SGREFIRKVIFTSGGSRW-OH; lactam 4-8)	inactive	> 1000	537		> 10000			
CC[C@H](C)[C@@H]1NC(=O)[C@H](Cc2ccccc2)NC(=O)[C@@H](NC(=O)[C@H](CCCNC(=N)N)NC(=O)CNC(=O)[C@H](CO)NC(C)=O)CCSSCC[C@@H](C(=O)N[C@H](C(=O)N[C@H](C(=O)N[C@@H](Cc2ccccc2)C(=O)N[C@H](C(=O)N[C@@H](CO)C(=O)NCC(=O)NCC(=O)N[C@@H](CO)C(=O)N[C@@H](CCCNC(=N)N)C(=O)N[C@@H](Cc2c[nH]c3ccccc23)C(=O)O)[C@@H](C)O)[C@@H](C)CC)C(C)C)NC(=O)[C@H](CCCNC(=N)N)NC1=O (Ac-SGR[hCys]FIR[hCys]VIFTSGGSRW-OH; disulfide 4-8)	inactive	> 10000	3720		> 10000	2510		
CC[C@H](C)[C@H](NC(=O)[C@H](Cc1ccccc1)NC(=O)[C@H](CCC(=O)O)NC(=O)[C@H](CCCNC(=N)N)NC(=O)CNC(=O)[C@H](CO)NC(=O)[C@H](CC(C)C)NC(=O)[C@H](CCCNC(=N)N)NC(C)=O)C(=O)N[C@@H](CCCNC(=N)N)C(=O)N[C@@]1(C)CCC/C=C\CCC[C@@](C)(C(=O)N[C@@H](CO)C(=O)NCC(=O)NCC(=O)N[C@@H](CO)C(=O)N[C@@H](CCCNC(=N)N)C(=O)N[C@@H](Cc2c[nH]c3ccccc23)C(=O)O)NC(=O)[C@H](Cc2ccccc2)NC(=O)[C@H]([C@@H](C)CC)NC(=O)[C@H](C(C)C)NC1=O (Ac-RLSGREFIR[S5]VIF[S5]SGGSRW-OH; staple (Z) 10-14)	inactive	> 10000	> 10000	inactive		603	inactive	
CC[C@H](C)[C@H](NC(=O)[C@H](C)NC(=O)[C@@H](NC(=O)[C@H](CCC(N)=O)NC(=O)[C@H](C)NC(=O)[C@H](CCCNC(=N)N)NC(=O)[C@@H](NC(=O)[C@H](CC(C)C)NC(=O)[C@H](CCC(=O)O)NC(=O)[C@H](CCCNC(=N)N)NC(=O)CNC(=O)[C@H](CS)NC(=O)[C@H](CC(C)C)NC(=O)[C@H](CCCCN)NC(=O)[C@@H](NC(=O)[C@@H](NC(=O)[C@H](CCC(=O)O)NC(=O)[C@H](CCC(=O)O)NC(=O)[C@H](CCSC)NC(=O)[C@H](Cc1c[nH]c2ccccc12)NC(=O)[C@H](CO)NC(=O)[C@@H](N)CC(=O)O)C(C)C)[C@@H](C)CC)C(C)C)[C@@H](C)CC)C(=O)N[C@@H](CS)C(=O)NCC(=O)N[C@@H](CCSC)C(=O)N[C@@H](CO)C(=O)N[C@H](C(=O)N[C@@H](Cc1c[nH]c2ccccc12)C(=O)N[C@@H](CO)C(=O)O)[C@@H](C)O	inactive							> 10000

The remaining molecules from weak to strong by EC50 (Relaxin-3 receptor 1 [2]), led by results:

Activity [1]	EC50 (Relaxin-3 receptor 1 [2]) [nM]	EC50 (Relaxin-3 receptor 2 [3]) [nM]	pEC50 [4]	Ki (Relaxin-3 receptor 2 [5]) [nM]	Ki (Relaxin-3 receptor 1 [6]) [nM]	pKi (Relaxin-3 receptor 2 [5])	EC50 (Relaxin receptor 1) [nM]	SMILES
inactive	11.7				229			CC[C@H](C)[C@@H]1NC(=O)[C@H](Cc2ccccc2)NC(=O)[C@@](C)(NC(=O)[C@H](CCCNC(=N)N)NC(=O)CNC(=O)[C@H](CO)NC(=O)[C@H](CC(C)C)NC(=O)[C@H](CCCNC(=N)N)NC(=O)[C@@H](NC(=O)CNC(C)=O)C(C)C)CCC/C=C/CCC[C@@](C)(C(=O)N[C@H](C(=O)N[C@H](C(=O)N[C@@H](Cc2ccccc2)C(=O)N[C@H](C(=O)N[C@@H](CO)C(=O)NCC(=O)NCC(=O)N[C@@H](CO)C(=O)N[C@@H](CCCNC(=N)N)C(=O)N[C@@H](Cc2c[nH]c3ccccc23)C(=O)O)[C@@H](C)O)[C@@H](C)CC)C(C)C)NC(=O)[C@H](CCCNC(=N)N)NC1=O (Ac-GVRLSGR[S5]FIR[S5]VIFTSGGSRW-OH; staple (E) 8-12)
inactive	4.47	316	inactive	275	93.3			CC[C@H](C)[C@@H]1NC(=O)[C@H](Cc2ccccc2)NC(=O)[C@@](C)(NC(=O)[C@H](CCCNC(=N)N)NC(=O)CNC(=O)[C@H](CO)NC(=O)[C@H](CC(C)C)NC(=O)[C@H](CCCNC(=N)N)NC(=O)[C@@H](NC(=O)CN)C(C)C)CCC/C=C/CCC[C@@](C)(C(=O)N[C@H](C(=O)N[C@H](C(=O)N[C@@H](Cc2ccccc2)C(=O)N[C@H](C(=O)N[C@@H](CO)C(=O)NCC(=O)NCC(=O)N[C@@H](CO)C(=O)N[C@@H](CCCNC(=N)N)C(=O)N[C@@H](Cc2c[nH]c3ccccc23)C(=O)O)[C@@H](C)O)[C@@H](C)CC)C(C)C)NC(=O)[C@H](CCCNC(=N)N)NC1=O (H-GVRLSGR[S5]FIR[S5]VIFTSGGSRW-OH; staple (E) 8-12)
inactive	4.47	191	inactive	407	151			CC[C@H](C)[C@@H]1NC(=O)[C@H](Cc2ccccc2)NC(=O)[C@@](C)(NC(=O)[C@H](CCCNC(=N)N)NC(=O)CNC(=O)[C@@H](N)CO)CCC/C=C/CCC[C@@](C)(C(=O)N[C@H](C(=O)N[C@H](C(=O)N[C@@H](Cc2ccccc2)C(=O)N[C@H](C(=O)N[C@@H](CO)C(=O)NCC(=O)NCC(=O)N[C@@H](CO)C(=O)N[C@@H](CCCNC(=N)N)C(=O)N[C@@H](Cc2c[nH]c3ccccc23)C(=O)O)[C@@H](C)O)[C@@H](C)CC)C(C)C)NC(=O)[C@H](CCCNC(=N)N)NC1=O (H-SGR[S5]FIR[S5]VIFTSGGSRW-OH; staple (E) 4-8)
inactive	3.55	123	inactive					CC[C@H](C)[C@@H]1NC(=O)[C@H](Cc2ccccc2)NC(=O)[C@@](C)(NC(=O)[C@H](CCCNC(=N)N)NC(=O)CNC(=O)[C@H](CO)NC(=O)[C@H](CC(C)C)NC(=O)[C@@H](N)CCCNC(=N)N)CCC/C=C/CCC[C@@](C)(C(=O)N[C@H](C(=O)N[C@H](C(=O)N[C@@H](Cc2ccccc2)C(=O)N[C@H](C(=O)N[C@@H](CO)C(=O)NCC(=O)NCC(=O)N[C@@H](CO)C(=O)N[C@@H](CCCNC(=N)N)C(=O)N[C@@H](Cc2c[nH]c3ccccc23)C(=O)O)[C@@H](C)O)[C@@H](C)CC)C(C)C)NC(=O)[C@H](CCCNC(=N)N)NC1=O (H-RLSGR[S5]FIR[S5]VIFTSGGSRW-OH; staple (E) 6-10)
